Test results from ChEMBL document CHEMBL4251654, “Structure-based design of human immuno- and constitutive proteasomes inhibitors” (Eur J Med Chem, 2018).
The source made the active and inactive calls. The calls are words filed in the database; no cut-off is given here.

Legend:
MCF7 = assay: Cytotoxicity against human MCF7 cells assessed as reduction in cell viability after 48 hrs by Hoechst 33342 staining based HCS assay; assay type: functional; details: Homo sapiens, MCF7, 48 h; read-out: EC50
MDA-MB-231 = assay: Cytotoxicity against human MDA-MB-231 cells assessed as reduction in cell viability after 48 hrs by Hoechst 33342 staining based HCS assay; assay type: functional; details: Homo sapiens, MDA-MB-231, 48 h; read-out: EC50
Outline: (§1)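 Cells were grown at 37 °C, 5% CO2 in medium with 10% FBS, 1% penicillin-streptomycin, 2 mM glutamine: DMEM for HuH7, MDA-MB-231 and fibroblasts, EMEM for Caco2, McCoy's for HCT116, RPMI for PC3 and NCI-H727. 4000 cells/well were seeded and dosed 24 h later at 0.1-25 μM final, from DMSO stocks. After 48 h they were fixed in ethanol/acetic acid and Hoechst-stained nuclei were counted by imaging. Survival is relative to DMSO. EC50 came from dose-response curves.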

[1] = target: T1, Proteasome component C5 (Homo sapiens) (UniProt P20618); assay: Inhibition of human 20S constitutive proteasome beta-1 at 50 uM using Z-LLE-betaNA as substrate incubated for 15 mins measured for 45 mins by fluorescence assay relative to control
T1 sequence (whole entry): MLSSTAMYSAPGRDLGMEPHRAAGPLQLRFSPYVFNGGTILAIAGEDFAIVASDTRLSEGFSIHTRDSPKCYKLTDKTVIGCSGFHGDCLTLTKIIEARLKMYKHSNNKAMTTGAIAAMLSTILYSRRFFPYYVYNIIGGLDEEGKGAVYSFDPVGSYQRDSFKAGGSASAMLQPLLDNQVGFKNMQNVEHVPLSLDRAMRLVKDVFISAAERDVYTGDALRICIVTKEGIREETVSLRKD
Outline: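 Human 20S constitutive proteasome, 0.3 nM, was preincubated 15 min with compound (0.001-50 μM) in pH 8 Tris-HCl 20 mM, 10% glycerol, 0.01% SDS, 2% DMSO. Z-LLE-βNA at 50 μM was added. βNA fluorescence (ex 340/em 404 nm) was monitored 45 min at 37 °C against an untreated control.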

[2] = target: T2, Proteasome subunit beta type-8 (Homo sapiens) (UniProt P28062); assay: Inhibition of human 20S immunoproteasome beta-5 at 50 uM using Suc-LLVY-AMC as substrate incubated for 15 mins measured for 45 mins by fluorescence assay relative to control
T2 sequence (whole entry): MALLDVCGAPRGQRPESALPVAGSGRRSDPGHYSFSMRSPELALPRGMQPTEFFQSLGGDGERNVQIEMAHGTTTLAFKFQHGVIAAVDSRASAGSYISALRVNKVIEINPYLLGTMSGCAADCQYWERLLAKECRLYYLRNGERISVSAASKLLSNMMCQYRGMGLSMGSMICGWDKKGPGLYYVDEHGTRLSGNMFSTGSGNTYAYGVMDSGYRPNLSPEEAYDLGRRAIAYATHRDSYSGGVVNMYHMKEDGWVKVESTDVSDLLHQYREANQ
Outline: (§2)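 Human 20S cCP or iCP (0.3 nM) was exposed to compound (0.001-50 μM) for 15 min in pH 8 buffer of 20 mM Tris-HCl, 10% glycerol, 0.01% SDS, 2% DMSO. Suc-LLVY-AMC at 20 μM followed. Fluorescence (ex 360/em 460 nm) was read 45 min at 37 °C versus untreated enzyme.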

HCT-116 = assay: Cytotoxicity against human HCT116 cells assessed as reduction in cell viability after 48 hrs by Hoechst 33342 staining based HCS assay; assay type: functional; details: Homo sapiens, HCT-116, 48 h; read-out: EC50; outline: as §1
PC-3 = assay: Cytotoxicity against human PC3 cells assessed as reduction in cell viability after 48 hrs by Hoechst 33342 staining based HCS assay; assay type: functional; details: Homo sapiens, PC-3, 48 h; read-out: EC50; outline: as §1
Huh-7 = assay: Cytotoxicity against human HuH7 cells assessed as reduction in cell viability after 48 hrs by Hoechst 33342 staining based HCS assay; assay type: functional; details: Homo sapiens, Huh-7, 48 h; read-out: EC50; outline: as §1
Caco-2 = assay: Cytotoxicity against human Caco2 cells assessed as reduction in cell viability after 48 hrs by Hoechst 33342 staining based HCS assay; assay type: functional; details: Homo sapiens, Caco-2, 48 h; read-out: EC50; outline: as §1
NCI-H727 = assay: Cytotoxicity against human NCI-H727 cells assessed as reduction in cell viability after 48 hrs by Hoechst 33342 staining based HCS assay; assay type: functional; details: Homo sapiens, NCI-H727, 48 h; read-out: EC50; outline: as §1
[3] = target: Proteasome Macropain subunit (Homo sapiens) (UniProt P49721); assay: Inhibition of human 20S constitutive proteasome beta-2 at 50 uM using BocLRR-AMC as substrate incubated for 15 mins measured for 45 mins by fluorescence assay relative to control
Outline: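 Purified human 20S proteasome (cCP or iCP), 0.3 nM, preincubated 15 min with compound (0.001-50 μM) in pH 8 buffer of 20 mM Tris-HCl, 10% glycerol, 0.005% Triton X-100, 2% DMSO. Then Boc-LRR-AMC at 50 μM was added. AMC fluorescence (ex 360/em 460 nm) was followed 45 min at 37 °C. Activity is relative to an untreated control.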

Fibroblast = assay: Cytotoxicity against human fibroblasts assessed as reduction in cell viability after 48 hrs by Hoechst 33342 staining based HCS assay; outline: as §1
[4] = target: T3, Proteasome subunit beta type-9 (Homo sapiens) (UniProt P28065); assay: Inhibition of human 20S immunoproteasome beta-1 at 50 uM using Ac-PAL-AMC as substrate incubated for 15 mins measured for 45 mins by fluorescence assay relative to control
T3 sequence (whole entry): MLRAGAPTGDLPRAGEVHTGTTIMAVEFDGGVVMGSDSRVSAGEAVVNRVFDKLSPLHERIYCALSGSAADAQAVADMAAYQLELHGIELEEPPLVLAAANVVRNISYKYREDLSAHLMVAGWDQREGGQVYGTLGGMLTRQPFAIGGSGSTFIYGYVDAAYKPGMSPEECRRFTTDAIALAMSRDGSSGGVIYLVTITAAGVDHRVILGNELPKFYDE
Outline: (§3)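 Human 20S immunoproteasome (0.3 nM) was given 15 min with compound (0.001-50 μM) in pH 8 buffer of 20 mM Tris-HCl, 10% glycerol, 0.01% SDS, 2% DMSO. Ac-PAL-AMC at 50 μM was the substrate. Fluorescence (ex 360/em 460 nm) was followed 45 min at 37 °C relative to control.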

[5] = target: T4, Proteasome Macropain subunit MB1 (Homo sapiens) (UniProt P28074); assay: Inhibition of human 20S constitutive proteasome beta-5 at 50 uM using Suc-LLVY-AMC as substrate incubated for 15 mins measured for 45 mins by fluorescence assay relative to control; outline: as §2
T4 sequence (whole entry): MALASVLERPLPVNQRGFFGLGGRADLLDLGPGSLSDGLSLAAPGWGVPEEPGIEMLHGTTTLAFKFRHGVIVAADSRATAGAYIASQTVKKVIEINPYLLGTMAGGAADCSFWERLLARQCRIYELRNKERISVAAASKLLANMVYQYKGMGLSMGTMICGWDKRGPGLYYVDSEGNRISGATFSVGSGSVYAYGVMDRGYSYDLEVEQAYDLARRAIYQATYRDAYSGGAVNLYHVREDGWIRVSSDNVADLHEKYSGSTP

[6] = system: 20S proteasome β5 (Homo sapiens); assay: Inhibition of human 20S constitutive proteasome beta-5 at 50 uM
[7] = target: T5, Proteasome subunit beta type-10 (Homo sapiens) (UniProt P40306); assay: Inhibition of human 20S immunoproteasome beta-2 at 50 uM using BocLRR-AMC as substrate incubated for 15 mins measured for 45 mins by fluorescence assay relative to control
T5 sequence (whole entry): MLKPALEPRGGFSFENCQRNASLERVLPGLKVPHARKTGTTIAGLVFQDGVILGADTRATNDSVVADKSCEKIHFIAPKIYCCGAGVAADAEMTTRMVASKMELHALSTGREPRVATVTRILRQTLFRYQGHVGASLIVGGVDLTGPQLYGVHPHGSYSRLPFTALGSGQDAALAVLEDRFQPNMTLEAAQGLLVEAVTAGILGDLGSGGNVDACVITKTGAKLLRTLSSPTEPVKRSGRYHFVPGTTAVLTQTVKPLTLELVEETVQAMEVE

[8] = system: 20S immunoproteasome β5i (Homo sapiens); assay: Inhibition of human 20S immunoproteasome beta-5 at 50 uM
[9] = target: T6, Proteasome subunit beta type-10 (Homo sapiens, UniProt P40306); assay: Inhibition of human 20S immunoproteasome beta-2 using BocLRR-AMC as substrate incubated for 15 mins measured for 45 mins by fluorescence assay
T6 sequence (P40306 whole entry): T5 sequence (whole entry)

[10] = system: 20S immunoproteasome β5i (Homo sapiens); assay: Inhibition of human 20S immunoproteasome beta-5
[11] = target: T7, Proteasome subunit beta type-9 (Homo sapiens, UniProt P28065); assay: Inhibition of human 20S immunoproteasome beta-1 using Ac-PAL-AMC as substrate incubated for 15 mins measured for 45 mins by fluorescence assay; outline: as §3
T7 sequence (P28065 whole entry): T3 sequence (whole entry)

[12] = system: 20S proteasome β5 (Homo sapiens); assay: Inhibition of human 20S constitutive proteasome beta-5

Proteasome Macropain subunit (Homo sapiens), sequence (P49721 whole entry): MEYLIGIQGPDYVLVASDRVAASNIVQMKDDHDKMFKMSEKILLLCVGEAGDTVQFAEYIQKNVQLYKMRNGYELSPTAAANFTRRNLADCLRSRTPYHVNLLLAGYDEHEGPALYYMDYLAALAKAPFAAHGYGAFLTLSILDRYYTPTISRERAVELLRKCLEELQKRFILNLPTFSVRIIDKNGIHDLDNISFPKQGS

Question: What does the source list for COc1ccc(C[C@H](NC(=O)[C@H](C)NC(=O)CN2CCOCC2)C(=O)N[C@@H](Cc2ccccc2)C(=O)[C@@]2(C)CO2)cc1?
Answer: EC50 (MCF7): 260 nM; EC50 (MDA-MB-231): 270 nM; inhibition [1]: > 85%; inhibition [2]: > 85%; EC50 (HCT-116): 110 nM; EC50 (PC-3): 330 nM; EC50 (Huh-7): 390 nM; EC50 (Caco-2): 1300 nM; EC50 (NCI-H727): 300 nM; inhibition [3]: > 85%; EC50 (Fibroblast): 160 nM; inhibition [4]: > 85%; inhibition [5]: > 85%

Question: What does the source list for CNC(=O)[C@H](C[C@@]1(O)C(=O)Nc2ccccc21)NC(=O)[C@H](C)NC(=O)[C@H](Cc1ccc(OCc2ccccc2)cc1)NC(=O)OC(C)(C)C?
Answer: inhibition [6]: inactive; inhibition [1]: inactive; inhibition [7]: 19%; inhibition [3]: 13%; inhibition [8]: 8%; inhibition [4]: 10%

Question: CNC(=O)[C@H](C[C@]1(O)C(=O)Nc2ccccc21)NC(=O)[C@H](C)NC(=O)[C@H](Cc1ccc(OCc2ccccc2)cc1)NC(=O)OC(C)(C)C was tested. Which inhibition [1] did it give?
Answer: 20%

Question: What about the inhibition [7] of the same compound?
Answer: > 85%

Question: And the inhibition [3]?
Answer: 36%

Question: What about the inhibition [8] of the same compound?
Answer: 24%

Question: What about the inhibition [4] of the same compound?
Answer: 13%

Question: What about the IC50 [9] of the same compound?
Answer: 79000 nM

Question: With C[C@H](NC(=O)[C@@H](N)Cc1ccc(OCc2ccccc2)cc1)C(=O)N[C@@H](C[C@]1(O)C(=O)Nc2ccccc21)C(=O)NCc1ccccc1 as the compound, how does the IC50 [10] read?
Answer: 13000 nM

Question: And the inhibition [1]?
Answer: > 85%

Question: And the inhibition [7]?
Answer: > 85%

Question: And the inhibition [3]?
Answer: > 85%

Question: And the IC50 [11]?
Answer: 21500 nM

Question: What about the inhibition [4] of the same compound?
Answer: > 85%

Question: What about the IC50 [9] of the same compound?
Answer: 27200 nM

Question: And the IC50 [12]?
Answer: 10700 nM
